The values below come from ChEMBL document CHEMBL4330172, “Astratides: Insulin-Modulating, Insecticidal, and Antifungal Cysteine-Rich Peptides from Astragalus membranaceus” (J Nat Prod, 2019).

Molecules are shown by their SMILES. Calls of active or inactive are those of the source. No cut-off for these calls is given here. Where a SMILES comes first, the peptide text is derived from it.

Data set [1] in a line: (§1) Cytotoxicity against Spodoptera frugiperda Sf9 cells assessed as mortality after 24 hrs by MTT assay. Type of data set: functional. The following applies: Sf9, 24 h, read-out: LD50 (the source's name). Summed up: (§2)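 Sf9 cells seeded at 1 × 10^5 cells/mL for 24 h, then exposed 24 h to peptide at 0.01–200 μM (10 levels). 0.1% DMSO served as negative control, 10% Triton X-100 as positive control. Viability by MTT (0.5 mg/mL, 4 h at 26 °C), DMSO solubilisation, absorbance 550 nm. LD50 taken from the dose–mortality curve.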

In data set [2] the test system is Sf9. Described as §1. Type of data set: functional. The method, boiled down: as §2
In a further data set the test system is CHO-K1. In words: Cytotoxicity against CHOK1 cells up to 200 uM after 24 hrs by MTT assay. In kind it is cell-based, Cricetulus griseus. The following applies: chinese hamster, cho-k1, 24 h. The method, boiled down: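 CHO-K1 cells grown at 37 °C, 5% CO2 in DMEM with 10% FBS, exposed 24 h to peptide at 0.01–200 μM. Negative control 0.1% DMSO, positive control 10% Triton X-100. Viability read by MTT (0.5 mg/mL, 4 h), then DMSO solubilisation 1 h, absorbance at 550 nm.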
On the technique in general: Tetrazolium assays rely on reduction of a dye to a coloured formazan, in cell work by metabolically active cells.

Data set [3] relates to Sf9. In words: Cytotoxicity against Spodoptera frugiperda Sf9 cells assessed as induction of membrane integrity loss at 5 uM after 15 hrs by PKH26-labeling based phase contrast microscopic analysis. In kind it is functional, cell-based. Summed up: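 Sf9 cells grown at 26 °C in Sf-900 III SFM with 2% FBS. Incubated with 5 μM peptide at 26 °C for 15 h. Live-cell bright-field imaging at 0, 1, 4, 8 and 15 h to follow cell shape and membrane integrity.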

For data set [4], the system named is Beta-TC6. Description: Decrease in insulin secretion in mouse BetaTC6 cells up to 1 uM after 24 hrs by ELISA. Type of data set: functional, cell-based. Summed up:
(§3)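 Beta-TC-6 cells grown in high-glucose DMEM with 15% FBS at 37 °C, 5% CO2. Seeded 24 h, then treated 24 h with peptide (0.01, 0.1, 1, 10, 100 μM). Positive control 10 μM GW9508, negative control 0.1% DMSO. Secreted insulin measured by mouse insulin ELISA, reported in μIU/mL.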
A general note: In an ELISA, binding on a coated surface is turned into a signal by an enzyme label.

Data set [5] relates to Beta-TC6. In words: Decrease in insulin secretion in mouse BetaTC6 cells at 1 to 100 uM after 24 hrs by ELISA. In kind it is functional, cell-based. The method, boiled down: as §3
Data set [6] concerns Beta-TC6. Description: Decrease in insulin secretion in mouse BetaTC6 cells assessed as insulin level at 1 to 100 uM after 24 hrs by ELISA (reference value: 1225.2 uIU/ml). Type of data set: functional. The method, boiled down:
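Beta-TC-6 cells grown in high-glucose DMEM with 15% FBS. Seeded at 5000 cells/mL for 24 h, then treated 24 h with peptide at 0.01, 0.1, 1, 10 or 100 μM. Controls were 10 μM GW9508 (positive) and 0.1% DMSO (negative). Secreted insulin measured by mouse insulin ELISA.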

A short description of data set [7]: Stability in water at 200 uM at 100 degC for 2 hrs by RP-HPLC analysis. As to conditions: read-out: Stability. Type of data set: physicochemical. Summed up: (§4)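 Peptide at 200 μM held in a 100 °C water bath or in HCl (pH 2) for 2 h. Sampled at 0, 30, 60, 90 and 120 min, quenched on ice (heat) or with NaOH (acid). Remaining peptide measured by RP-HPLC, in triplicate.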

Data set [8] is described as follows: Stability in pH 2 HCl at 200 uM for 2 hrs by RP-HPLC analysis. In kind it is physicochemical. The following applies: read-out: Stability. The method, boiled down: as §4
A further data set deals with pepsin. In words: Stability in pH 2 HCl assessed as pepsin (unknown origin)-mediated compound hydrolysis by measuring parent compound remaining at 200 uM up to 6 hrs by RP-HPLC analysis. The following applies: human, pepsin in pH 2 HCl, read-out: Stability. Type of data set: ADME. The method, boiled down:
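Peptide at 200 μM incubated at 37 °C for 6 h with 4 mg/mL pepsin in HCl (pH 2), or with 20 U/mL aminopeptidase I in 20 mM tricine/0.05% BSA (pH 8.0). Sampled at 0, 2, 4 and 6 h, quenched with NaOH or HCl. Remaining peptide measured by RP-HPLC, in triplicate.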

A short description of data set [9]: Stability in human serum after 36 hrs by RP-HPLC analysis. In kind it is ADME, cell-free. The following applies: read-out: Stability. The method, boiled down: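 Peptide (0.2 mg) incubated with 25% human male AB serum in phenol red-free DMEM at 37 °C. Aliquots taken at 0, 12, 24 and 48 h, quenched with 95% EtOH, held 15 min at 4 °C and centrifuged. Intact peptide quantified by RP-HPLC, in triplicate.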

Another data set has as its target aminopeptidase (Homo sapiens, UniProt O43895+P15144+P28838+P50579+P53582+P55786+Q07075+Q6P179+Q6Q4G3+Q6UB28+Q8N6M6+Q8NDH3+Q9H4A4+Q9HAU8+Q9NQH7+Q9NQW7+Q9NZ08+Q9UIQ6+Q9ULA0). Description: Stability in pH 8.0 20 mM tricine with 0.05% BSA assessed as aminopeptidase (unknown origin)-mediated compound hydrolysis by measuring parent compound remaining at 200 uM up to 6 hrs by RP-HPLC analysis. As to conditions: aminopeptidase in pH 8.0 20 mM tricine with 0.05% BSA.

In data set [10] the test system is Sf9. Description: Cytotoxicity against Spodoptera frugiperda Sf9 cells assessed as induction of membrane integrity loss at 10 uM after 24 hrs using Alex488-labeled test compound by PKH26/Hoechst staining based confocal microscopic analysis.

In the case of `CC[C@H](C)[C@H](NC(=O)[C@H](CS)NC(=O)[C@H](Cc1ccccc1)NC(=O)CNC(=O)[C@@H](NC(=O)[C@@H](NC(=O)[C@H](CC(C)C)NC(=O)CNC(=O)[C@@H](NC(=O)[C@@H]1CCCN1C(=O)[C@@H](NC(=O)[C@H](CS)NC(=O)[C@H](CCCNC(=N)N)NC(=O)[C@H](CS)NC(=O)[C@H](CC(=O)O)NC(=O)[C@H](CCCNC(=N)N)NC(=O)[C@H](CO)NC(=O)CNC(=O)[C@H](CS)NC(=O)[C@@H]1CCCN1C(=O)[C@@H]1CCCN1C(=O)[C@@H](NC(=O)[C@H](CCC(=O)O)NC(=O)[C@H](Cc1ccccc1)NC(=O)[C@@H]1CCCN1C(=O)[C@H](CO)NC(=O)[C@H](CS)NC(=O)[C@H](C)NC(=O)CNC(=O)[C@H](CO)NC(=O)[C@H](CS)NC(=O)[C@H](CC(=O)O)NC(=O)[C@@H](N)C(C)C)C(C)C)[C@@H](C)CC)[C@@H](C)CC)C(C)C)C(C)C)C(=O)N[C@@H](Cc1ccc(O)cc1)C(=O)N1CCC[C@H]1C(=O)N[C@H](C(=O)NCC(=O)O)[C@@H](C)O` (H-VDCSGACSPFEVPPCGSRDCRCIPIGLVVGFCIYPTG-OH), the LC50 in data set [1] was 5.9 µM. Further, the Activity result with Sf9 [2] is “Dose-dependent effect”; with CHO-K1, “Non-Toxic”; with Beta-TC6 [5] it was “Dose-dependent effect”; in the data set on Beta-TC6 [6], 811.14 uIU/ml. The result in the data set with Sf9 [3] and in the data set on Sf9 [10] was Active. The result in the data set on Beta-TC6 [4] was inactive. For the same compound, the remaining at 2 h, 200 µM was determined as 82% in [7] and 92% in [8]. For the same compound, the remaining at 6 h, 200 µM with pepsin and at aminopeptidase was over 88% in each case. Moreover, the remaining at 36 h in [9] is over 90%.
